Data from ChEMBL document CHEMBL1135904, “Toward an optimal joint recognition of the S1' subsites of endothelin converting enzyme-1 (ECE-1), angiotensin converting enzyme (ACE), and neutral endopeptidase (NEP)” (J Med Chem, 2002).

How the values were obtained:
[1] = biological target: T1, Angiotensin-converting enzyme (Rattus norvegicus, UniProt P47820); experiment: Inhibition of Angiotensin I converting enzyme (ACE) purified from rat testis
T1 sequence (P47820 whole entry): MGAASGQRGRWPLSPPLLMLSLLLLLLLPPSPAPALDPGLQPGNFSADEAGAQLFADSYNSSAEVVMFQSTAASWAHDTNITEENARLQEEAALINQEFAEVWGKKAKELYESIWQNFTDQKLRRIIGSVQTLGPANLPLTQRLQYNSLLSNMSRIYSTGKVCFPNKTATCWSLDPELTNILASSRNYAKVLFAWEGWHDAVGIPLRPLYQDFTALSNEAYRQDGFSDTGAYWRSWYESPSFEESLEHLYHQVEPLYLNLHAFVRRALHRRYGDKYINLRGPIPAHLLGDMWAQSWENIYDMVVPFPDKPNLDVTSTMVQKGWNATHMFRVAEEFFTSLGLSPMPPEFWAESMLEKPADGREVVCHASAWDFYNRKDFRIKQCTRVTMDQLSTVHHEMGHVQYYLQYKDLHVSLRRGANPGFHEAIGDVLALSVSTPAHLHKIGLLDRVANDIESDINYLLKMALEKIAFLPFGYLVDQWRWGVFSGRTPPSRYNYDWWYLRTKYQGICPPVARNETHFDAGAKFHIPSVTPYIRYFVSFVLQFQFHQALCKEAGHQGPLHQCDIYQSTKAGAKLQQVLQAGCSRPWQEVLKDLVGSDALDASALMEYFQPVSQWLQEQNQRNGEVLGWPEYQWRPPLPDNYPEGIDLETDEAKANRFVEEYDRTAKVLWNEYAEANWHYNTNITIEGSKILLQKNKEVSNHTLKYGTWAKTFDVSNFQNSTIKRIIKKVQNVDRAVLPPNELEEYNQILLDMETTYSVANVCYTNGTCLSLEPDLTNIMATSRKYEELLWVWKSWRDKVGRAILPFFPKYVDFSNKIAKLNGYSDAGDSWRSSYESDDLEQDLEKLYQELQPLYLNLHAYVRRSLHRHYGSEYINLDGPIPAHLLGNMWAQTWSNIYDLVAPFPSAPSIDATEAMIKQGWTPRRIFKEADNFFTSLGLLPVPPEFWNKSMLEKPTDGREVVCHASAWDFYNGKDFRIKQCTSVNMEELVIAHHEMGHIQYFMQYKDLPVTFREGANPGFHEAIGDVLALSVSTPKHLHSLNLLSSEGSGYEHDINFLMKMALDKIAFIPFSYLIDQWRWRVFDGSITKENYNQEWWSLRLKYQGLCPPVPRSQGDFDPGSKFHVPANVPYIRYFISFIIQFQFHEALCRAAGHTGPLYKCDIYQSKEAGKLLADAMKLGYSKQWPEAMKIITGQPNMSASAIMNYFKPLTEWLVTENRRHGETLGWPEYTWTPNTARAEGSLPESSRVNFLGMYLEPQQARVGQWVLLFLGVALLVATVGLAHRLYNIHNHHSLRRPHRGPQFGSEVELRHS
In short: (§1)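 ACE purified from rat testis, final 0.02 pmol/100 µL, preincubated 10 min at 37 °C with or without various inhibitor concentrations in 50 mM Tris/HCl/NaCl 1% pH 7.4. Then 50 µM N-Cbz-Phe-His-Leu (Km 50 µM) added for 30 min. Stopped with 2 N NaOH and diluted with water. Released His-Leu measured fluorometrically.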

[2] = biological target: T2, Endothelin-converting enzyme 1 (Homo sapiens, UniProt P42892); experiment: Inhibition activity towards human recombinant Endothelin-converting enzyme 1 (hECE-1c) expressed in Cos-7 cells; assay type: cell-based
T2 sequence (P42892 whole entry): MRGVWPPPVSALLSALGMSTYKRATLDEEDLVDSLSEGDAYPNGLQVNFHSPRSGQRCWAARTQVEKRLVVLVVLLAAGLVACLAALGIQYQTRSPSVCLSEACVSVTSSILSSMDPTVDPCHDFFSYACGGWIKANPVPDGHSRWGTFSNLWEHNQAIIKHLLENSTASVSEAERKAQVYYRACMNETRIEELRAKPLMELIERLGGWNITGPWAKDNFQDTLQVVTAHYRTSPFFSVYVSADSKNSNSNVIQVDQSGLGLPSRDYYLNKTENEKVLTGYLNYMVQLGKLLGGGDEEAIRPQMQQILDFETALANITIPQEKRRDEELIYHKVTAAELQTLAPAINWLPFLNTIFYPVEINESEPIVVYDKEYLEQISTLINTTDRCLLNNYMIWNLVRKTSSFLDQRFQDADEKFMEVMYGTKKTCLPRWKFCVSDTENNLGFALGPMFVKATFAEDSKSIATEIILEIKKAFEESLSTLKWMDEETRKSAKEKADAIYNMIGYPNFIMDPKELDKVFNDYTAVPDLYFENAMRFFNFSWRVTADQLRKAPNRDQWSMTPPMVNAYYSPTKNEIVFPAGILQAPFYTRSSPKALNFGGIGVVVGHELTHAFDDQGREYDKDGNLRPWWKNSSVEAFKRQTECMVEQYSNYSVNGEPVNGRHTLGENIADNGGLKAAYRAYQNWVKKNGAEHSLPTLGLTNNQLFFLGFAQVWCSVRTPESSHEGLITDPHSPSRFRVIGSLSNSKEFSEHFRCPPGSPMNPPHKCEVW
In short: (§2)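 Recombinant human ECE-1c from Cos-7 cells, 4 µg total protein per well, preincubated 10 min at 37 °C in 50 mM tris-maleate pH 6-8 with or without rising inhibitor concentrations. Reaction started with 20 µM (Pya21-(p-NO2)Phe22)bigET(19-35) (Km 20 µM), run 1 h at 37 °C, stopped by cooling. Fluorescence read at ex 340/em 400 nm.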

Neprilysin [3] = biological target: T3, Neprilysin (Oryctolagus cuniculus, UniProt P08049); experiment: Inhibition of neutral endopeptidase (NEP) isolated from rabbit kidney
T3 sequence (P08049 whole entry): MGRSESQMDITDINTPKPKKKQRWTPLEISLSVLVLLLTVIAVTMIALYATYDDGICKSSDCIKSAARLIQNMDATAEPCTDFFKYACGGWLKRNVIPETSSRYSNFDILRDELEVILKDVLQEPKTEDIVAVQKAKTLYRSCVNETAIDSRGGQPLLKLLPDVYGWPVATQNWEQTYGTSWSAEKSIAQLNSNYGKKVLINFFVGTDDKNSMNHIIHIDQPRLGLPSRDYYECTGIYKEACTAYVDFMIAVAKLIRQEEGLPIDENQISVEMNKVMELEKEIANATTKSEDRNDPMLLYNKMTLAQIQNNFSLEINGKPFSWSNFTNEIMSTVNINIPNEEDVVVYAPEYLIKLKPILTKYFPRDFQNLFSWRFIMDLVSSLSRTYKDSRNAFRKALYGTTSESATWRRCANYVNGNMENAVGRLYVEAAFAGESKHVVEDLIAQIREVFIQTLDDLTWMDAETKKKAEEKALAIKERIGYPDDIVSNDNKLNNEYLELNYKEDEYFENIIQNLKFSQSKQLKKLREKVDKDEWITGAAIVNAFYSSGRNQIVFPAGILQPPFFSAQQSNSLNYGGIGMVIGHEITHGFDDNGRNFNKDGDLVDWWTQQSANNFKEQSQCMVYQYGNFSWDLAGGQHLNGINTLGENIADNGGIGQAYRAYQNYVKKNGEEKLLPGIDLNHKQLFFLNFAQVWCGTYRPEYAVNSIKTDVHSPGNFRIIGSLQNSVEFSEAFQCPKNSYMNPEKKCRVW
In short: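 Rabbit kidney NEP purified to homogeneity, final 250 ng/mL, preincubated 10 min at 37 °C with or without rising inhibitor concentrations in 50 mM Tris-HCl pH 7.4. Then 50 µM DGPA (Dansyl-Gly-(p-NO2)Phe-β-Ala; Km 37 µM) added for 1 h. Stopped with DMSO. Fluorescence read at ex 340/em 530 nm.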

[4] = biological target: T2, Endothelin-converting enzyme 1; experiment: Inhibition of Endothelin-converting enzyme 1 (ECE); in short: as §2
Neprilysin [5] = biological target: T3, Neprilysin; experiment: Inhibition of neutral endopeptidase (NEP)
In short: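 NEP purified from rabbit kidney (final 250 ng/mL) preincubated 10 min at 37 °C with or without increasing inhibitor concentrations in 50 mM Tris-HCl pH 7.4. Reaction stopped after 1 h with DMSO.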

[6] = biological target: T1, Angiotensin-converting enzyme; experiment: Inhibition of Angiotensin I converting enzyme (ACE); in short: as §1

Structure (SMILES)	Ki [1] [µM]	Ki [2] [µM]	Ki (Neprilysin [3]) [µM]	Ki [4] [µM]	Ki (Neprilysin [5]) [µM]	Ki [6] [µM]
C[C@H](c1ccc(-c2ccccc2)cc1)[C@@H](CS)C(=O)N[C@@H](Cc1c[nH]c2ccccc12)C(=O)O	0.33	0.19	0.005	–	–	–
O=C(O)[C@H](Cc1c[nH]c2ccccc12)NC(=O)[C@@H](CS)[C@H]1CCCc2ccccc21	0.01	0.19	0.003	–	–	–
O=C(O)[C@H](Cc1c[nH]c2ccccc12)NC(=O)[C@H](CS)[C@@H]1CCCc2ccccc21	0.134	1.24	0.043	–	–	–
O=C(O)C(Cc1c[nH]c2ccccc12)NC(=O)C(CS)c1cccc2ccccc12 (stereo not given)	0.15	1.56	0.022	–	–	–
O=C(O)C(Cc1c[nH]c2ccccc12)NC(=O)C(CS)C1CCc2ccccc21 (stereo not given)	0.02	0.1	0.0018	–	–	–
O=C(O)[C@H](Cc1c[nH]c2ccccc12)NC(=O)[C@H](CS)[C@H]1CCc2ccccc21	0.043	0.026	0.0007	–	–	–
C[C@H](c1ccccc1)[C@@H](CS)C(=O)N[C@@H](Cc1c[nH]c2ccccc12)C(=O)O	0.29	0.58	0.005	–	–	–
O=C(O)[C@H](Cc1c[nH]c2ccccc12)NC(=O)[C@@H](CS)[C@H]1CCc2ccccc21	0.01	0.29	0.0021	–	–	–
O=P(O)(O)C(CCc1cccc2ccccc12)N[C@@H](Cc1ccc(-c2ccccc2)cc1)c1nnn[nH]1 (stereo not given in full)	–	–	–	0.0108	0.0022	> 10
C[C@@H](c1ccccc1)[C@H](CS)C(=O)N[C@@H](Cc1c[nH]c2ccccc12)C(=O)O	0.015	0.78	0.0025	–	–	–
CC(c1ccc(-c2ccccc2)cc1)C(CS)C(=O)N[C@@H](Cc1c[nH]c2ccccc12)C(=O)O (stereo not given in full)	0.062	0.22	0.0048	–	–	–
C[C@@H](c1ccccc1)[C@@H](CS)C(=O)N[C@@H](Cc1c[nH]c2ccccc12)C(=O)O	0.033	0.2	0.0024	–	–	–
C[C@@H](c1ccc(-c2ccccc2)cc1)[C@H](CS)C(=O)N[C@@H](Cc1c[nH]c2ccccc12)C(=O)O	0.038	0.92	0.035	–	–	–
CC(c1ccc2ccccc2c1)C(CS)C(=O)NC(Cc1c[nH]c2ccccc12)C(=O)O (stereo not given)	0.047	0.98	0.0054	–	–	–
O=C(O)C(Cc1c[nH]c2ccccc12)NC(=O)C(CS)C1CCCc2ccccc21 (stereo not given)	0.018	0.3	0.0045	–	–	–
O=C(O)[C@H](Cc1c[nH]c2ccccc12)NC(=O)[C@H](CS)[C@H]1CCCc2ccccc21	0.076	0.25	0.003	–	–	–
CC(c1ccccc1)C(CS)C(=O)NC(Cc1c[nH]c2ccccc12)C(=O)O (stereo not given)	0.04	0.3	0.003	–	–	–
C[C@@H](c1ccc(-c2ccccc2)cc1)[C@@H](CS)C(=O)N[C@@H](Cc1c[nH]c2ccccc12)C(=O)O	0.13	0.135	0.0015	–	–	–
O=C(O)CNC(=O)C(CS)Cc1ccccc1 (stereo not given) [THIORPHAN]	–	–	–	> 10	–	> 0.1
O=C(N[C@@H](Cc1c[nH]c2ccccc12)C(=O)O)C(CS)[C@@H]1CCCc2ccccc21 (stereo not given in full)	0.026	0.67	0.008	–	–	–
CC(c1cccc2ccccc12)C(CS)C(=O)NC(Cc1c[nH]c2ccccc12)C(=O)O (stereo not given)	0.079	0.6	0.051	–	–	–
O=C(O)[C@H](Cc1c[nH]c2ccccc12)NC(=O)[C@@H](CS)[C@@H]1CCc2ccccc21	0.041	1.14	0.01	–	–	–
O=C(O)C(Cc1c[nH]c2ccccc12)NC(=O)C(CS)C(c1ccccc1)c1ccccc1 (stereo not given)	–	–	–	> 10	0.14	0.25
O=C(O)C(Cc1c[nH]c2ccccc12)NC(=O)C(CS)c1ccc(-c2ccccc2)cc1 (stereo not given)	0.077	4.15	0.135	–	–	–
O=C(O)C(Cc1c[nH]c2ccccc12)NC(=O)C(CS)c1cccc(-c2ccccc2)c1 (stereo not given)	0.15	0.9	0.035	–	–	–
C[C@H](c1ccc(-c2ccccc2)cc1)[C@H](CS)C(=O)N[C@@H](Cc1c[nH]c2ccccc12)C(=O)O	0.065	0.11	0.03	–	–	–
C[C@H](CS)C(=O)N1CCC[C@H]1C(=O)O [CAPTOPRIL]	–	–	–	> 10	> 1	–
C[C@H](c1ccccc1)[C@H](CS)C(=O)N[C@@H](Cc1c[nH]c2ccccc12)C(=O)O	0.029	0.1	0.0022	–	–	–
O=C(O)[C@H](Cc1c[nH]c2ccccc12)NC(=O)[C@H](CS)[C@@H]1CCc2ccccc21	0.17	0.68	0.027	–	–	–
